Measurements published in ChEMBL document CHEMBL1811793, “Induced production of N-formyl alkaloids from Aspergillus fumigatus by co-culture with Streptomyces peucetius” (J Nat Prod, 2011).
pIC50: −log10 of the molar value. Activity calls are given as the source filed them. No cut-off for these calls is given here.

Legend:
SK-OV-3 = assay: Cytotoxicity against human SKOV3 cells; assay type: functional, cell-based
How it was run: (§1)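 Run within the NCI-60 human tumour cell line screen panel.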

ACHN = assay: Cytotoxicity against human ACHN cells; assay type: functional, cell-based; how it was run: as §1
SK-MEL-28 = assay: Cytotoxicity against human SK-MEL-28 cells; assay type: functional, cell-based; how it was run: as §1
HOP-92 = assay: Cytotoxicity against human HOP92 cells; assay type: functional, cell-based; how it was run: as §1
UACC-62 = assay: Cytotoxicity against human UACC62 cells; assay type: functional, cell-based; how it was run: as §1
SF-295 = assay: Cytotoxicity against human SF295 cells; assay type: functional, cell-based; how it was run: as §1
U-251 = assay: Cytotoxicity against human U251 cells; assay type: functional, cell-based; how it was run: as §1
Malme-3M = assay: Cytotoxicity against human MALME-3M cells; assay type: functional, cell-based; how it was run: as §1
MOLT-4 = assay: Cytotoxicity against human MOLT4 cells; assay type: functional, cell-based; how it was run: as §1
NCI-H460 = assay: Cytotoxicity against human NCI-H460 cells; assay type: functional, cell-based; how it was run: as §1
A498 = assay: Cytotoxicity against human A498 cells; assay type: functional, cell-based; how it was run: as §1
SK-MEL-5 = assay: Cytotoxicity against human SK-MEL-5 cells; assay type: functional, cell-based; how it was run: as §1
Candida albicans = assay: Antimicrobial activity against Candida albicans at 50 ug/disk by Kirby-Bauer disk diffusion assay; assay type: functional, organism-based
Staphylococcus aureus = assay: Antimicrobial activity against Staphylococcus aureus at 50 ug/disk by Kirby-Bauer disk diffusion assay; assay type: functional, organism-based
Fusarium incarnatum = assay: Antimicrobial activity against Fusarium pallidoroseum at 50 ug/disk by Kirby-Bauer disk diffusion assay; assay type: functional, organism-based
[1] = test system: Burkholderia thailandensis; assay: Antimicrobial activity against Burkholderia thailandensis at 50 ug/disk by Kirby-Bauer disk diffusion assay; assay type: functional
Escherichia coli = assay: Antimicrobial activity against Escherichia coli at 50 ug/disk by Kirby-Bauer disk diffusion assay; assay type: functional, organism-based

COc1ccc(/C=C(NC=O)/C(=C/c2ccc(OC)cc2)NC=O)cc1
pIC50 (SK-OV-3): 6.08
pIC50 (ACHN): < 5.60
pIC50 (SK-MEL-28): 6.01
pIC50 (HOP-92): 6.05
pIC50 (UACC-62): 6.12
pIC50 (SF-295): 6.15
pIC50 (U-251): 6.04
pIC50 (Malme-3M): 6.19
pIC50 (MOLT-4): < 5.60
pIC50 (NCI-H460): 5.95
pIC50 (A498): 6.07
pIC50 (SK-MEL-5): 6.09

[C-]#[N+]C(=C\c1ccc(OC)cc1)/C(=C/c1ccc(OS(=O)(=O)O)cc1)[N+]#[C-]
Activity (SK-OV-3): inactive
Activity (ACHN): inactive
Activity (SK-MEL-28): inactive
Activity (Candida albicans): inactive
Activity (HOP-92): inactive
Activity (UACC-62): inactive
Activity (Staphylococcus aureus): inactive
Activity (Fusarium incarnatum): inactive
Activity (SF-295): inactive
Activity [1]: inactive
Activity (U-251): inactive
Activity (Malme-3M): inactive
Activity (Escherichia coli): inactive
Activity (MOLT-4): inactive
Activity (NCI-H460): inactive
Activity (A498): inactive
Activity (SK-MEL-5): inactive

[C-]#[N+]C(=C\c1ccc(O)cc1)/C(=C/c1ccc(OC)cc1)[N+]#[C-]
Activity (SK-OV-3): inactive
Activity (ACHN): inactive
Activity (SK-MEL-28): inactive
Activity (HOP-92): inactive
Activity (UACC-62): inactive
Activity (SF-295): inactive
Activity (U-251): inactive
Activity (Malme-3M): inactive
Activity (MOLT-4): inactive
Activity (NCI-H460): inactive
Activity (A498): inactive
Activity (SK-MEL-5): inactive

COc1ccc(/C=C(NC=O)/C(=C/c2ccc(O)cc2)NC=O)cc1
pIC50 (SK-OV-3): 5.67
pIC50 (ACHN): 5.86
pIC50 (SK-MEL-28): 5.69
pIC50 (HOP-92): < 5.60
pIC50 (UACC-62): < 5.60
pIC50 (SF-295): < 5.60
pIC50 (U-251): < 5.60
pIC50 (Malme-3M): < 5.60
pIC50 (MOLT-4): 5.74
pIC50 (NCI-H460): 5.74
pIC50 (A498): 5.76
pIC50 (SK-MEL-5): < 5.60

COc1ccc(/C=C(NC=O)/C(=C/c2ccc(OS(=O)(=O)O)cc2)NC=O)cc1
Activity (SK-OV-3): inactive
Activity (ACHN): inactive
Activity (SK-MEL-28): inactive
Activity (Candida albicans): inactive
Activity (HOP-92): inactive
Activity (UACC-62): inactive
Activity (Staphylococcus aureus): inactive
Activity (Fusarium incarnatum): inactive
Activity (SF-295): inactive
Activity [1]: inactive
Activity (U-251): inactive
Activity (Malme-3M): inactive
Activity (Escherichia coli): inactive
Activity (MOLT-4): inactive
Activity (NCI-H460): inactive
Activity (A498): inactive
Activity (SK-MEL-5): inactive

[C-]#[N+]C(=C\c1ccc(OC)cc1)/C(=C/c1ccc(OC)cc1)[N+]#[C-]
Activity (SK-OV-3): inactive
Activity (ACHN): inactive
Activity (SK-MEL-28): inactive
Activity (HOP-92): inactive
Activity (UACC-62): inactive
Activity (SF-295): inactive
Activity (U-251): inactive
Activity (Malme-3M): inactive
Activity (MOLT-4): inactive
Activity (NCI-H460): inactive
Activity (A498): inactive
Activity (SK-MEL-5): inactive
